Holding throughout (type): tissue-based
The target of data set [1] is T1, Amine oxidase [flavin-containing] A (Rattus norvegicus, UniProt P21396).
T1 sequence (P21396 whole entry): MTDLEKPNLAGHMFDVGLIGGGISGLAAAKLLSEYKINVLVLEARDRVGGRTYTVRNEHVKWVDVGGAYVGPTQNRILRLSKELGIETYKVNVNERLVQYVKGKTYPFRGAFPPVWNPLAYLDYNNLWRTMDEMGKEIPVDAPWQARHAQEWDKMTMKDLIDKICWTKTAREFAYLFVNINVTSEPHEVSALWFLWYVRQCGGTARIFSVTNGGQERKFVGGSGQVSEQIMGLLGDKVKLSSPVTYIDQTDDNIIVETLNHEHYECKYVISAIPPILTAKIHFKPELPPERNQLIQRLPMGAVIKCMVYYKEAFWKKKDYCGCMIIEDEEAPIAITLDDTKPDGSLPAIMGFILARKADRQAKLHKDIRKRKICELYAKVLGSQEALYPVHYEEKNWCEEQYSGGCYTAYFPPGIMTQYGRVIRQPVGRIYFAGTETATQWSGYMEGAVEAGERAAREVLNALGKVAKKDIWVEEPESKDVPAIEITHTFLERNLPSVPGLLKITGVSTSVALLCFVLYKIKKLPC
The experiment in a line: Reversible inhibition of MAOA in rat liver homogenate assessed as recovery of enzyme activity at 1 to 1000 uM up to 24 hrs by dialysis. The procedure, abridged: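 Rat liver MAO was incubated with compound (1–1000 µM, DMSO ≤1%) at 37 °C for 0–60 min. It was then dialysed for 24 h at 37 °C against potassium phosphate buffer, pH 7.6. Recovered activity was measured by the Holt coupled assay using p-tyramine, with absorbance read at 498 nm.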

For data set [2], the target named is T2, Amine oxidase [flavin-containing] B (Rattus norvegicus, UniProt P19643).
T2 sequence (P19643 whole entry): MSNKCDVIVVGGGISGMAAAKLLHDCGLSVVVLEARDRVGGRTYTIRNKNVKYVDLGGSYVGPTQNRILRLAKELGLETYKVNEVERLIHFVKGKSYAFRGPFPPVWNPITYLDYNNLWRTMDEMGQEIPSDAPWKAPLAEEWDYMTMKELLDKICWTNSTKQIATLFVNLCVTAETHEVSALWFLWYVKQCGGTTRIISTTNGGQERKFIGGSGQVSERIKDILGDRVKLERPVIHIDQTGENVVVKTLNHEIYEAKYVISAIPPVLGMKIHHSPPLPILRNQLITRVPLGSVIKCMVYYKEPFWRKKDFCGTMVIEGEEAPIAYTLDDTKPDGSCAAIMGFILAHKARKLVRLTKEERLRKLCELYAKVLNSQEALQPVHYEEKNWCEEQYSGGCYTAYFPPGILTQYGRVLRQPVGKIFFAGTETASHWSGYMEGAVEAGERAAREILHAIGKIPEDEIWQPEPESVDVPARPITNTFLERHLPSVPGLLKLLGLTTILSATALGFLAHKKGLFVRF
The experiment in a line: Competitive inhibition of MAOB in rat liver homogenate after 60 mins by Lineweaver-Burke plot analysis. The note with it: read-out: Kic.

Data set [3] has as its target T1, Amine oxidase [flavin-containing] A. The experiment in a line: Competitive inhibition of MAOA in rat liver homogenate after 60 mins by Lineweaver-Burke plot analysis. The note with it: read-out: Kic.

Consider 14 molecules from ChEMBL document CHEMBL1157576, “Development of selective and reversible pyrazoline based MAO-A inhibitors: Synthesis, biological evaluation and docking studies” (Bioorg Med Chem, 2010).

Regarding `Cc1cccc(NC(=S)N2N=C(c3ccc(O)cc3)CC2c2cccs2)c1` (configuration not stated), the outcome in data set [1] was Active. The Ki came out at 2210 µM in data set [2] and 0.15 µM in data set [3].
In the case of `Cc1ccccc1NC(=S)N1N=C(c2ccc(O)cc2)CC1c1ccco1` (configuration not stated), the outcome in data set [1] was Active. Moreover, the Ki in data set [2] came to 28.8 µM; in data set [3] it was 0.231 µM.
Consider `Cc1ccc(NC(=S)N2N=C(c3ccc(O)cc3)CC2c2cccs2)cc1` (configuration not stated), for which the result in data set [1] was Active. Besides, the results for the Ki in data set [2] and in data set [3] were 71.5 µM and 0.351 µM, respectively.
For the molecule `COc1ccc(NC(=S)N2N=C(c3ccc(O)cc3)CC2c2ccco2)cc1` (configuration not stated), the result in data set [1] was Active. The Ki in data set [2] is 1060 µM; in data set [3] it was 0.95 µM.
Take `Cc1ccc(NC(=S)N2N=C(c3ccc(O)cc3)CC2c2ccco2)cc1` (configuration not stated): the result in data set [1] was Active. For the same molecule, the Ki was 5010 µM in data set [2] and 0.48 µM in data set [3].
The like results for `COc1ccccc1NC(=S)N1N=C(c2ccc(O)cc2)CC1c1cccs1` (configuration not stated) were, in that order, “Active”, 44 µM and 0.301 µM.
Turning to `COc1ccc(NC(=S)N2N=C(c3ccc(O)cc3)CC2c2cccs2)cc1` (configuration not stated), the result in data set [1] was Active. Further, the values for the Ki in data set [2] and in data set [3] were 7150 µM and 0.501 µM, respectively.
For the molecule `COc1ccccc1NC(=S)N1N=C(c2ccc(O)cc2)CC1c1ccco1` (configuration not stated), the outcome in data set [1] was Active. The Ki in data set [2] worked out at 174 µM; in data set [3] it was 0.755 µM.
In the case of `COc1cccc(NC(=S)N2N=C(c3ccc(O)cc3)CC2c2ccco2)c1` (configuration not stated), the result in data set [1] was Active. For the same molecule, the figures for the Ki in data set [2] and in data set [3] were 460 µM and 0.176 µM, respectively.
`Cc1cccc(NC(=S)N2N=C(c3ccc(O)cc3)CC2c2ccco2)c1` (configuration not stated): the result in data set [1] was Active. In addition, the Ki in data set [2] worked out at 580 µM; in data set [3], 0.591 µM.
Consider `COc1cccc(NC(=S)N2N=C(c3ccc(O)cc3)CC2c2cccs2)c1` (configuration not stated), for which the result in data set [1] was Active. In addition, the Ki in data set [2] amounted to 1100 µM; in data set [3], 0.181 µM.
Take `Cc1ccccc1NC(=S)N1N=C(c2ccc(O)cc2)CC1c1cccs1` (configuration not stated): the result in data set [1] was Active. The Ki in data set [2] worked out at 70.2 µM; in data set [3], 0.281 µM.
On to `Oc1ccc(C2=NN(C(=S)Nc3ccccc3)C(c3cccs3)C2)cc1` (configuration not stated), for which, in data set [1], the outcome was Active. Also, the Ki in data set [2] was 47 µM; in data set [3] it was 0.48 µM.
Consider `Oc1ccc(C2=NN(C(=S)Nc3ccccc3)C(c3ccco3)C2)cc1` (configuration not stated), for which the result in data set [1] was Active. Also, the Ki was determined as 778 µM in data set [2] and 0.701 µM in data set [3].
